From ChEMBL document CHEMBL3399923, “Design and synthesis of new bioisosteres of spirooxindoles (MI-63/219) as anti-breast cancer agents” (Bioorg Med Chem, 2015)

Tests used:
MDA-MB-231 = test: Cytotoxicity against human MDA-MB-231 cells after 48 hrs by MTT assay; type: functional, cell-based; settings: MDA-MB-231, 48 h
How it was run: (§1)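 MTT viability screen for cytotoxicity across the breast cancer and normal kidney epithelial lines; IC50 reported in µM.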

MCF7 = test: Cytotoxicity against human MCF7 cells after 48 hrs by MTT assay; type: functional, cell-based; settings: MCF7, 48 h; how it was run: as §1
HEK293 = test: Cytotoxicity against human HEK293 cells after 48 hrs by MTT assay; type: cell-based; settings: HEK293, 48 h; how it was run: as §1
Vero = test: Cytotoxicity against African green monkey Vero cells after 48 hrs by MTT assay; type: cell-based; settings: Chlorocebus sabaeus; how it was run: as §1

SMILES | IC50 (MDA-MB-231) [µM] | IC50 (MCF7) [µM] | IC50 (HEK293) [µM] | IC50 (Vero) [µM]
O=C(c1ccc(OCCN2CCOCC2)cc1)C1[C@H](c2ccccc2)[C@@H](c2ccccc2)NC12C(=O)Nc1ccc(Cl)cc12 (stereo partly specified) | 19.2 | 18 | 25.4 | 30.8
O=C(c1ccc(OCCN2CCCCC2)cc1)C1[C@H](c2ccccc2)[C@@H](c2ccccc2)NC12C(=O)Nc1ccc([N+](=O)[O-])cc12 (stereo partly specified) | 13.5 | 15.2 | 18.8 | 22.4
CC(CN(C)C)Oc1ccc(C(=O)C2[C@H](c3ccccc3)[C@@H](c3ccccc3)NC23C(=O)Nc2ccccc23)cc1 (stereo partly specified) | > 50 | 20.5 | > 50 | > 50
O=C(c1ccc([N+](=O)[O-])cc1)C1[C@H](c2ccccc2)[C@@H](c2ccccc2)NC12C(=O)Nc1ccccc12 (stereo partly specified) | 29.5 | 15.5 | 21.4 | > 50
CN(C)CCCOc1ccc(C(=O)C2[C@H](c3ccccc3)[C@@H](c3ccccc3)NC23C(=O)Nc2ccccc23)cc1 (stereo partly specified) | 9.2 | 9.6 | > 50 | > 50
CCN1C(=O)C2(N[C@H](c3ccccc3)[C@@H](c3ccccc3)C2C(=O)c2ccc(OCCN3CCOCC3)cc2)c2ccccc21 (stereo partly specified) | > 50 | > 50 | > 50 | > 50
CC/C(=C(\c1ccc(O)cc1)c1ccc(OCCN(C)C)cc1)c1ccccc1 |  | 13.6 | > 50 | > 50
O=C(c1ccccc1)C1[C@H](c2ccc(O)cc2)[C@@H](c2ccccc2)NC12C(=O)Nc1ccccc12 (stereo partly specified) | 37.3 | 36.3 | > 50 | > 50
